Assay outcomes deposited in PubChem by several laboratories.
This is a sample that favours compounds with a hit; in the whole collection about 2.8% have one here.
NPY2 pot ag: NPY-Y2 potentiators or agonists, primary screen, cell-based. Neuropeptide Y receptor type 2 (Homo sapiens), P49146. cells expressing NPY-Y2, potentiator/agonist read-out. activation, % at 3.6 µM. 220,000 compounds, 0.45% hits. AID 1359, 2008; in the data active means activation above about 27%;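 further: cells stimulated with NPY near EC25 plus isoproterenol at EC100; 0% = vehicle plus submaximal agonist and 100% = vehicle plus saturating agonist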
Target sequence (P49146 whole entry, looked up): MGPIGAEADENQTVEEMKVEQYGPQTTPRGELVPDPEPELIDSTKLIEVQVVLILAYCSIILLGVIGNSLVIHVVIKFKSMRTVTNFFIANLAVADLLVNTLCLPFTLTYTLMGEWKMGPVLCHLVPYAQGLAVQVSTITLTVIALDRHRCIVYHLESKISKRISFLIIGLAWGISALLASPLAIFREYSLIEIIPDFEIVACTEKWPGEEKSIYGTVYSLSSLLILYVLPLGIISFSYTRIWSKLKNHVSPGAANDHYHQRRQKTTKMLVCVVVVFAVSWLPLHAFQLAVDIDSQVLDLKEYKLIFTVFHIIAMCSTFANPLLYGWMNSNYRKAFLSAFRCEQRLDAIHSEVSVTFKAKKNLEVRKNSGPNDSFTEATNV
NPY-Y2 antag: NPY-Y2 receptor antagonists, primary screen, cell-based. Neuropeptide Y receptor type 2 (Homo sapiens), P49146. NPY-Y2 expressing cells, antagonist mode. inhibition, % at 2.7 µM. 140,000 compounds, 0.99% hits; in the data active means inhibition above about 17%;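 further: 0% = vehicle with agonist challenge and 100% = reference antagonist with challenge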
NPY1 pot ag: NPY-Y1 receptor potentiators or agonists, primary screen, cell-based. 220,000 compounds, 0.37% hits. NPY-Y1 expressing cells, potentiator/agonist activation. activation, % at 3.6 µM. Neuropeptide Y receptor type 1 (Homo sapiens), P25929; in the data active means activation above about 33%, passing the limit was not always enough;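 further: cells stimulated with NPY at EC10 then isoproterenol at EC100; 0% = low agonist plus stimulus and 100% = saturating agonist plus stimulus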
Mdm2 ligase inh: MDM2-luciferase reporter signal enhancers, primary screen, MDM2 E3 ligase inhibitor project, cell-based, luminescence, 1536-well; 210,000 compounds, 0.11% hits; cell-based MDM2 ubiquitination luciferase reporter, 2 h; 0 = plate control, 100 = twice control, blank-subtracted; signal enhancement, % at 5 µM; E3 ubiquitin-protein ligase Mdm2 (Homo sapiens), Q00987;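 active means signal enhancement of 30% or more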;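 further: luminescence tracks abundance of the self-degrading MDM2-luciferase fusion protein; higher signal means inhibition of MDM2 E3 ligase activity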
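Assay system: mammalian cells stably expressing self-ubiquitinating, self-degrading MDM2 E3–luciferase fusion. Quantity: 2000 cells in each well. Medium: DMEM culture medium. Compound dosing: single-point 5 µM. Timing: cell settling 4 h, compound treatment 2 h, both 37 °C. Technique: luciferase luminescence. Read-out basis: percent signal gain over controls, blank-subtracted. Benchmarks: plate controls and plate blanks.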
NPY Y1 blocker: NPY-Y1 receptor antagonists, primary screen, cell-based; HEK293-CNG Y1 cells, membrane potential fluorescence; NPY at EC95, then isoproterenol; inhibition, % at 3.6 µM; 200,000 compounds, 1% hits;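 active means inhibition above the campaign mean inhibition of all tested compounds plus 3 SD, cut at about 20% in these data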;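 further: 0% = DMSO wells given NPY plus isoproterenol and 100% = isoproterenol alone without NPY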
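Assay system: HEK293 Y1/CNG channel cell line; Doses: single compound dose of 3.6 µM, 0.4% DMSO; Timing: dye 3 h, compound 60 min room temperature, stimulation 45 min; Technique: Membrane-potential fluorescent dye readout; Measure: % inhibition of NPY effect.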
Measles CPE: compounds protecting cells from measles virus cytopathic effect, primary screen, measles RdRp inhibitor project, single point, MLSMR library, absorbance; protection (pct of control), % at 4 µM; AID 841, 2007; 140,000 compounds, 1.5% hits; Measles virus-infected cells, CPE protection; in the data active means protection mostly above about 24%, no sharp cut-off; inactive means mostly below about 26%
* marks the source's active call; other numbers are inactive results; x = no result shown.

SMILES	NPY2 pot ag	NPY-Y2 antag	NPY1 pot ag	Mdm2 ligase inh	NPY Y1 blocker	Measles CPE
O=C(CN1CCN(c2ccc(O)cc2)CC1)NC(=O)NCc1ccco1	-9	1	-2	-16	1	1
O=C(/C=C/c1ccco1)Nc1ccccc1C(=O)O	1	x	-4	-41	8	x
N=c1c2c(-c3ccccc3)c(-c3ccccc3)n(Cc3ccco3)c2ncn1Cc1ccco1	22	32*	33	0	22*	0
COC(=O)c1ccccc1NC(=O)/C=C/c1cc(OC)c(OC)c(OC)c1	-5	4	1	-24	5	10
N#Cc1c(NCCN)nc(-c2ccco2)c2c1CCCC2	-59	22*	-108	-12	44*	12
O=C1CCCC(=O)N1c1ccc(N2CCN(c3ccc([N+](=O)[O-])cc3)CC2)c([N+](=O)[O-])c1	-4	-1	3	-16	-1	11
COc1ccc(S(=O)(=O)N2CCOCC2)cc1NC(=O)CN1CCC(Cc2ccccc2)CC1	-34	32*	-23	-14	40*	4
Cc1c(-c2ccccc2)sc(N)c1C(=O)N1CCOCC1	-15	-2	12	-5	13	8
COc1ccc(Br)cc1C(=O)N/N=C/c1ccc2c(c1)n(C)c(=O)n2C	0	2	-6	-5	-4	37*
O=C(COC(=O)c1cc(S(=O)(=O)N2CCOCC2)cs1)c1ccccc1	20	-1	10	-6	-1	51*
O=S(=O)(Nc1ccc(Cl)cc1)c1ccc2c(c1)CCO2	15	x	20	-8	x	x
COc1ccc(NC(=O)C2CC(=O)N=C(N)S2)cc1 (stereo unspecified)	6	x	15	3	4	x
Cc1cs/c(=N/C(=S)Nc2ccccc2)n1C	4	1	3	x	4	18
Cc1ccc(OCc2nnc(SCC(=O)c3ccccc3)n2Cc2ccco2)cc1	-7	5	-26	-3	11	3
O=C(COc1ccc2ccccc2c1)NNC(=O)Cc1ccccc1	-9	3	-18	-32	6	15
COCc1[nH]nc2c1C(c1cccc(OC)c1)C(C#N)=C(N)O2 (stereo unspecified)	-9	4	-21	-19	6	0
Cc1ccc(-c2csc(NC(=O)c3cccc(S(=O)(=O)N4CCN(C)CC4)c3)n2)cc1	5	1	-15	8	2	6
Cc1cc2nnc(SCC(=O)OC(C)C)n2c2ccccc12	-10	2	6	-4	5	0
Cc1ccc([N+](=O)[O-])cc1-c1ccc(/C=N/NC(=O)c2cc3c(ccc4ccccc43)o2)o1	-19	4	-10	-22	4	11
S=C(NCc1ccccc1)NNc1nc2ccccc2[nH]1	-4	x	-3	-2	9	x
CC(C)(C)N=Cc1cc(-c2ccccc2)sc1O	2	12	14	-25	4	41*
Cc1cc(C)n(-c2ccc(F)cc2CN2CCN(C3CCCC3)C(CCO)C2)n1 (stereo unspecified)	-10	x	17	-5	20*	x
C=C(C)c1cccc(C(C)(C)NC(=O)Nc2cc(C)ccc2OC)c1	-5	7	-4	-2	1	60*
COc1ccccc1-n1c(SCC(=O)Nc2cccc(C)c2)nc2c(c1=O)SCC2	-9	3	-6	-12	3	47*
O=C(O)CSc1nnc(Cn2nnc3ccccc32)n1CCc1ccccc1	-7	0	-1	-11	0	28*
SMILES	NPY2 pot ag	NPY-Y2 antag	NPY1 pot ag	Mdm2 ligase inh	NPY Y1 blocker	Measles CPE
CCOC(=O)c1c(NC(=O)CN(CC)CC)sc2c1CCN(C(=O)OCC)C2	-4	30*	-26	-11	23*	14
Cc1c(NC(=S)N/N=C\c2ccccc2O)c(=O)n(-c2ccccc2)n1C	-1	1	14	7	-2	55*
Cc1cc(C)nc(N2CCCC(C(=O)NCCc3ccccc3F)C2)n1 (stereo unspecified)	4	5	18	4	5	43*
CC1(C)c2ssc(=S)c2-c2ccccc2N1C(=O)CSC1=NCCS1	34*	-4	39	-6	-5	38*
CCCCc1nc2ccccc2c(NC(=O)CNC(C)(C)C)c1CCC	2	-1	-9	-18	4	4
CCOCC(=O)N1CCN(c2ccccc2OC)CC1	-2	x	-8	-1	3	x
Cc1cc(N/C=C\c2nnnn2-c2ccc(F)cc2)no1	-7	2	-2	3	6	34*
O=C(OCc1ccccc1)C1CCCN1C(=O)c1ccccc1[N+](=O)[O-] (stereo unspecified)	-17	1	-3	-25	0	2
Cc1nc2ccccn2c1C(=O)NC1CCCC1	2	x	36	3	-1	x
CC(=O)c1ccn(S(=O)(=O)c2ccccc2)c1	5	2	-4	-26	-2	32
CC(N)=Nc1ccc([N+](=O)[O-])cc1	8	-1	-9	3	0	2
Cc1nn(C)cc1C1C2=C(CC(C)(C)CC2=O)OC2=C1C(=O)CC(C)(C)C2	3	1	6	-17	6	17
Cc1ccc(NC(=O)c2ccc(CSc3nnc(-c4ccncc4)n3C)cc2)c(C)c1	-13	2	11	-6	3	100*
O=C(/C=C/c1ccc([N+](=O)[O-])cc1)OCC(=O)N1c2ccccc2Sc2ccccc21	-1	1	-8	0	0	10
O=C(Nc1ccc(-n2ccc(C(F)(F)F)n2)cc1)Nc1cccc(Cl)c1	40*	x	52*	-6	x	x
COc1ccc(N2C(=O)CC(N3CCC(O)(c4ccc(Cl)cc4)CC3)C2=O)cc1 (stereo unspecified)	4	1	9	-10	0	26*
O=C(N/N=C/c1c[nH]c2ccc(Br)cc12)c1ccncc1	19	0	5	-2	2	29*
CN1CCCCC1=NCCCn1cnc2c1c(=O)n(C)c(=O)n2C	-20	-1	4	0	2	19*
Cc1nc(C)n(C(C)CC(=O)O)n1 (stereo unspecified)	4	2	10	0	-4	15
O=C(Cc1coc2ccc3ccccc3c12)Nc1nnc(C2CC2)s1	-5	2	-5	-18	2	56*
Cc1ccc(S(=O)(=O)N2CCC(C(=O)Nc3ccccc3N3CCCCC3)CC2)cc1	-2	3	-17	-13	2	34*
